Active and inactive are the calls of the source.
Key:
[1] = tested on: Yersinia pseudotuberculosis YPIII; assay: Inhibition of T3S in Yersinia pseudotuberculosis YPIII expressing yopE-luxAB at 25 uM after 3 hrs by luciferase reporter gene assay
Outline: (§1)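 Strain YPIII pIB102 (yopE-luxAB) grown overnight at room temperature in BHI with 5 mM EGTA and 20 mM MgCl2 (calcium depletion), adjusted to OD600 0.088–0.095. Compound added from DMSO at 1.56–200 µM final (eight concentrations). Shaken 1 h at room temperature, then 2 h at 37 °C. Decanal added and light emission read immediately. Triplicates, repeated at least three times.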

[2] = tested on: Yersinia pseudotuberculosis; assay: Antibacterial activity against Yersinia pseudotuberculosis expressing pIB102 at 100 uM after 23 hrs by broth dilution assay; assay type: functional, organism-based
Outline: (§2)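 Wild-type pIB102 grown overnight in LB at room temperature, diluted to OD600 = 0.1 in LB with 2.5 mM CaCl2. Compound added from DMSO stock to final 50 and 100 µM. Incubated at 37 °C with absorbance at 595 nm read over 23 h.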

[3] = tested on: Yersinia pseudotuberculosis YPIII; assay: Inhibition of T3S in Yersinia pseudotuberculosis YPIII expressing yopE-luxAB at 6.25 uM after 3 hrs by luciferase reporter gene assay; outline: as §1
[4] = tested on: Yersinia pseudotuberculosis; assay: Antibacterial activity against Yersinia pseudotuberculosis expressing pIB102 at 50 uM after 23 hrs by broth dilution assay; assay type: functional, organism-based; outline: as §2
[5] = tested on: Yersinia pseudotuberculosis YPIII; assay: Inhibition of T3S in Yersinia pseudotuberculosis YPIII expressing yopE-luxAB at 200 uM after 3 hrs by luciferase reporter gene assay; outline: as §1
[6] = tested on: Yersinia pseudotuberculosis YPIII; assay: Inhibition of T3S in Yersinia pseudotuberculosis YPIII expressing yopE-luxAB at 100 uM after 3 hrs by luciferase reporter gene assay; outline: as §1
[7] = tested on: Escherichia coli; assay: Antibacterial activity against Escherichia coli DH5[alpha] at 100 uM after 23 hrs by broth dilution assay; assay type: functional, organism-based
Outline: (§3)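 Overnight LB culture of E. coli DH5α grown at 37 °C, diluted to OD600 0.1 in LB with 2.5 mM CaCl2; compound added from DMSO stock to final 50 or 100 µM. Incubated at 37 °C with absorbance at 595 nm followed over 23 h.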

[8] = tested on: Yersinia pseudotuberculosis YPIII; assay: Inhibition of T3S in Yersinia pseudotuberculosis YPIII expressing yopE-luxAB at 12.5 uM after 3 hrs by luciferase reporter gene assay; outline: as §1
[9] = tested on: Escherichia coli; assay: Antibacterial activity against Enterotoxigenic Escherichia coli infected in mouse J774 cells assessed as inhibition of bacteria-induced cell death at 25 to 100 uM after 14 hrs using calcein AM staining by fluorescence microscopy; assay type: functional, organism-based
Outline: (§4)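 J774A macrophages (4×10⁴/well, DMEM with 10% FCS, gentamicin 3 µg/mL, 24 h at 37 °C, 5% CO2) washed with PBS, then given fresh DMEM with compound plus bacteria (OD600 0.002), final 25, 50, 100 µM, DMSO below 0.5%. ETEC grown overnight in LB at 37 °C, diluted and grown 3 h. 14 h at 37 °C, 5% CO2; CalceinAM 40 min, fluorescence 485/535 nm, confirmed by microscopy; uninfected cells = 100% viability; gentamicin 5 µg/mL rescue control.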

[10] = tested on: Yersinia pseudotuberculosis YPIII; assay: Inhibition of T3S in Yersinia pseudotuberculosis YPIII expressing yopE-luxAB at 50 uM after 3 hrs by luciferase reporter gene assay; outline: as §1
[11] = tested on: Escherichia coli; assay: Antibacterial activity against Escherichia coli DH5[alpha] at 50 uM after 23 hrs by broth dilution assay; assay type: functional, organism-based; outline: as §3
[12] = tested on: Yersinia pseudotuberculosis; assay: Antibacterial activity against Yersinia pseudotuberculosis expressing pIB102 infected in mouse J774 cells assessed as inhibition of bacteria-induced cell death at 50 uM after 14 hrs using calcein AM staining by fluorescence microscopy; assay type: functional, organism-based
Outline: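 J774A macrophages (4 × 10^4 cells/well) grown 24 h in DMEM/10% FCS/gentamicin. Wild-type pIB102 grown in LB plus kanamycin overnight at room temperature, diluted 1/10 in DMEM, shaken 1 h at room temperature then 2 h at 37 °C. Added at OD600 = 0.002 with compound (25, 50, 100 µM final; DMSO <0.5%). Incubated 14 h, 37 °C, 5% CO2. CalceinAM 40 min, fluorescence 485/535 nm; uninfected cells = 100% viability.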

[13] = tested on: Yersinia pseudotuberculosis YPIII; assay: Inhibition of T3S in Yersinia pseudotuberculosis YPIII expressing yopE-luxAB at 1.56 uM after 3 hrs by luciferase reporter gene assay; outline: as §1
[14] = tested on: Yersinia pseudotuberculosis YPIII; assay: Inhibition of T3S in Yersinia pseudotuberculosis YPIII expressing yopE-luxAB at 3.13 uM after 3 hrs by luciferase reporter gene assay; outline: as §1
[15] = tested on: J774; assay: Cytotoxicity against mouse J774 cells at 25 to 100 uM after 14 hrs using calcein AM staining by fluorescence microscopy; assay type: cell-based; conditions: j774, 14 h; outline: as §4
[16] = molecular target: Tyrosine-protein phosphatase YopH (Yersinia pseudotuberculosis serotype I (strain IP32953)) (UniProt P08538); assay: Inhibition of YopH in Yersinia pseudotuberculosis YPIII expressing yopE-luxAB treated 3 hrs before substrate addition measured after 15 mins by microplate reader
Tyrosine-protein phosphatase YopH (Yersinia pseudotuberculosis serotype I (strain IP32953)), sequence (P08538 whole entry): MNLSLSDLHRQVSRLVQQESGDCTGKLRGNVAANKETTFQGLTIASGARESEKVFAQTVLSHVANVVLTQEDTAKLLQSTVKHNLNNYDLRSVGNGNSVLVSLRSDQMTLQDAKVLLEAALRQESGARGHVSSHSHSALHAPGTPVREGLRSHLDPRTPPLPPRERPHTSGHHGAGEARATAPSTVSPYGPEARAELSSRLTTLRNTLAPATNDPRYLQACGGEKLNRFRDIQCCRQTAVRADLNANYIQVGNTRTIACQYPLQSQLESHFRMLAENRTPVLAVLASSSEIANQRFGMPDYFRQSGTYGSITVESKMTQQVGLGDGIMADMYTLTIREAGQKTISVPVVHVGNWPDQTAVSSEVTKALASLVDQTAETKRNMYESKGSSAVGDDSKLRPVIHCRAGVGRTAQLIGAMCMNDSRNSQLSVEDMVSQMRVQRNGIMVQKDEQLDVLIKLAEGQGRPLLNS
Outline: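 Same calcium-depleted YPIII pIB102 cultures and compound exposure (1 h room temperature, then 2 h 37 °C). An aliquot of the bacterial suspension was mixed with 25 mM p-nitrophenyl phosphate, 40 mM MES pH 5.0, 1.6 mM DTT. Incubated 15 min at 37 °C, quenched with 1 M NaOH, absorbance read at 405 nm. Triplicates, repeated at least three times.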

[17] = Aqueous solubility at 200 uM; assay type: physicochemical; conditions: buffer

| SMILES | inhibition [1] [%] | Activity [2] | inhibition [3] [%] | Activity [4] | inhibition [5] [%] | inhibition [6] [%] | Activity [7] | inhibition [8] [%] | inhibition [9] | inhibition [10] [%] | Activity [11] | inhibition [12] | inhibition [13] [%] | inhibition [14] [%] | Activity [15] | inhibition [16] | solubility [17] |
| --- | --- | --- | --- | --- | --- | --- | --- | --- | --- | --- | --- | --- | --- | --- | --- | --- | --- |
| COc1cccc(C(=O)N/N=C/c2cccc(F)c2O)c1 | 17 | inactive | 9 | inactive | 74 | 58 | inactive | 11 | inactive | 45 | inactive | Active | -2 | 7 | Non-toxic |  |  |
| O=C(N/N=C/c1cc(I)cc(I)c1O)c1cc(Cl)cc(Cl)c1 | 23 | inactive | 15 | inactive |  | 21 | inactive | 17 |  | 26 | inactive |  | 0 | 12 |  | inactive | Insoluble |
| O=C(CCc1ccc(F)cc1)N/N=C/c1cc(F)cc(Cl)c1O | 15 | inactive | -1 | inactive | 94 | 90 | inactive | 10 | inactive | 63 | inactive | inactive | -6 | 2 | Non-toxic |  |  |
| COc1ccc(Br)c(/C=N/NC(=O)c2snnc2C)c1O | 34 | inactive | 19 | inactive |  | 71 | inactive | 21 |  | 60 | inactive |  | -5 | 14 |  |  | Insoluble |
| O=C(COc1ccc([N+](=O)[O-])cc1)N/N=C/c1cccc(F)c1O | 25 | inactive | 6 | inactive | 97 | 95 | inactive | 4 | inactive | 84 | inactive | Active |  | -5 | Non-toxic | Active |  |

From ChEMBL document CHEMBL1156948, “Statistical molecular design of a focused salicylidene acylhydrazide library and multivariate QSAR of inhibition of type III secretion in the Gram-negative bacterium Yersinia” (Bioorg Med Chem, 2010)
